Compound activity as filed in PubChem BioAssay.
RAM inhibit: yeast RAM network inhibition; S. cerevisiae dse1pr::URA3 reporter, 5-FOA growth OD615, 2 d; analog-sensitive cbk1-as2 kinase mutant strain; inhibition, % at 50 µM; actives 1.8% (n = 190,000);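 active = inhibition above a set limit, 3 SD over mean compound inhibition, cut at about 8.4% in these data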;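 note: 0% = DMSO-only wells with no growth and 100% = 10 µM 1-NA-PP1 full growth; inhibition rescues growth on 5-FOA so higher OD means more RAM inhibition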
NPY-Y1 PAM-ag: human NPY-Y1 potentiation or agonism, primary screen | activation, % at 3.6 µM | P25929 | NPY-Y1 expressing cells, potentiator/agonist activation | AID 1304 | actives 0.37% (n = 220,000); in the data active = activation above about 33%, passing the limit was not always enough;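 note: cells stimulated with NPY at EC10 then isoproterenol at EC100; 0% = low agonist plus stimulus and 100% = saturating agonist plus stimulus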
NPY Y1 blocker: NPY-Y1 (human) receptor antagonism; inhibition, % at 3.6 µM; AID 1040; HEK293-CNG Y1 cells, membrane potential fluorescence; NPY at EC95, then isoproterenol; actives 1% (n = 200,000);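 active = inhibition above the campaign mean inhibition of all tested compounds plus 3 SD, cut at about 20% in these data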;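 note: 0% = DMSO wells given NPY plus isoproterenol and 100% = isoproterenol alone without NPY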
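Test system: HEK293 cells co-expressing NPY Y1 receptor and cyclic-nucleotide gated channel; Also added: NPY (25 nM), isoproterenol (1 µM), Ro 20-1724 (25 µM); Compound dosing: one concentration, 3.6 µM, in 0.4% DMSO; Timing: dye 3 h, compound 60 min room temperature, stimulation 45 min; Technique: Membrane-potential fluorescent dye readout.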
NPY-Y2 antag: antagonists of human neuropeptide Y receptor Y2; inhibition, % at 2.7 µM; actives 0.99% (n = 140,000); NPY-Y2 expressing cells, antagonist mode; P49146; in the data active = inhibition above about 17%;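 note: 0% = vehicle with agonist challenge and 100% = reference antagonist with challenge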
Target sequence (P49146 whole entry, looked up): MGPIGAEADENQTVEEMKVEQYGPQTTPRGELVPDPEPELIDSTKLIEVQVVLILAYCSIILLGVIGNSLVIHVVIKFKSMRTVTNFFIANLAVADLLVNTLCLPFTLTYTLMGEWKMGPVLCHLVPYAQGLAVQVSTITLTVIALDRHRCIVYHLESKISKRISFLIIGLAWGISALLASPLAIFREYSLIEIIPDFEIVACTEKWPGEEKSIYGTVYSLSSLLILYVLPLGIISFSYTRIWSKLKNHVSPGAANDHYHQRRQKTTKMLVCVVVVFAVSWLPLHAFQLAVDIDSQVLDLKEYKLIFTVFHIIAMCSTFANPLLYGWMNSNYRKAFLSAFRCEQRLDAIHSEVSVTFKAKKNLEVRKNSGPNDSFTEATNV
NPY-Y2 PAM-ag: potentiators or agonists of human neuropeptide Y receptor Y2; P49146; cells expressing NPY-Y2, potentiator/agonist read-out; activation, % at 3.6 µM; actives 0.45% (n = 220,000); AID 1359; in the data active = activation above about 27%;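 note: cells stimulated with NPY near EC25 plus isoproterenol at EC100; 0% = vehicle plus submaximal agonist and 100% = vehicle plus saturating agonist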
Insulin prom inh: TRM-6 insulin promoter activity inhibition; actives 0.9% (n = 130,000); TRM-6 cells, insulin promoter-eGFP reporter, imaging; reporter expression induced with tamoxifen; inhibition, % at 2 µM;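 active = inhibition above the mean plus 3 SD, with well images judged a real hit on visual review, cut at about 60% in these data, passing the limit was not always enough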
An asterisk follows results filed as active; / = no result given. Compounds with a hit are over-represented: about 3.8% of the library has one in this group of screens.

SMILES	RAM inhibit	NPY-Y1 PAM-ag	NPY Y1 blocker	NPY-Y2 antag	NPY-Y2 PAM-ag	Insulin prom inh
CCCCCC(=O)NNC1CC(=O)N(c2cccc(OCC)c2)C1=O (centres undefined)	/	4	/	/	-32	/
COc1ccccc1N1CCN(C(=O)c2n[nH]c3ccccc23)CC1	2	-3	7	/	2	75*
Cc1ccc(NS(=O)(=O)c2cc(NC(=O)c3ccc4c(c3)NC(=O)CS4)ccc2Cl)c(C)c1	7	-19	-3	/	-13	44
O=C(NCc1ccccc1)C1=C[C@H](C2CCCCC2)C[C@H](OCc2ccc(CO)cc2)O1	11*	-3	0	/	-9	/
CC(C)(C)NC(=O)[C@H]1CC[C@H]2[C@@H]3CC[C@H]4NC(=O)C=C[C@]4(C)[C@H]3CC[C@]12C	/	1	-2	/	6	/
CCOc1ccc(Br)cc1CC(=O)O	1	-15	9	2	-15	81*
O=C(NCc1ccc2c(c1)OCO2)C1CCCN1S(=O)(=O)c1ccc(Cl)cc1 (centres undefined)	2	-6	-2	/	-5	/
Cc1cccc(Nc2nc(-c3ccncc3)cs2)c1	2	47*	-21	/	35*	/
COc1cccc(/C=N/n2c(N)nc3ccccc32)c1OC	1	-23	2	6	-3	20
Cc1c(O)c(CN(C)C)cc2c1oc(=O)c1ccccc12	/	84*	/	/	51*	/
CC(C)NC(=O)c1onc(CSc2ccccc2)c1C(=O)O	-1	-33	8	5	-9	5
CCN(CC)CCNC(=O)c1cc2cc(Br)ccc2s1	2	2	7	/	-22	-17
CCC(CC)NC(=O)c1cccc(Br)c1	1	8	3	/	8	88*
COc1cccc(/C=C/C(=C2/C(=O)N(c3ccccc3)N=C2C)c2ccc(Br)cc2)c1OC	8.7*	8	10	0	14	/
O=C(CN1C(=O)c2ccccc2C1=O)Nc1sc2c(c1C(=O)NCc1ccco1)CCCC2	4	33	-7	-4	30	92*
Cc1[nH]c2ccc(-c3nnc(SCC(=O)NCc4ccco4)n3Cc3ccccc3)cc2c1C	2	112*	-5	2	104*	14
Cc1cc2ncn(/N=C/c3ccc(-c4ccccc4)o3)c2cc1C	9.5*	-31	8	4	-12	29
C[n+]1ccc(CC2C(=[N+]([O-])[O-])C=Nc3ncnn32)cc1 (centres undefined)	1	16	7	/	8	67
CC(C)C(=O)Nc1ccc2c(c1)nc1n2CCSC1	1	-14	-10	-3	-3	76*
COc1ccc(C(=O)C2CCCN(Cc3cccn3-c3nccs3)C2)cc1OC (centres undefined)	/	-18	/	/	-15	/
CSc1nc(-c2ccc(Cl)cc2)nn1C(=O)c1ccco1	0	3	2	-1	-36	83*
O=C(NC(NC(=S)Nc1ccccc1Cl)C(Cl)(Cl)Cl)c1cccc(Cl)c1 (centres undefined)	9.4*	28	-11	-2	20	11
OC(COc1ccccc1)CN1CCN(Cc2ccc3c(c2)OCO3)CC1 (centres undefined)	1	2	5	/	0	/
COc1ccc(CNC(=O)C(CCSC)NC(=O)c2ccco2)cc1 (centres undefined)	0	2	3	2	-4	23
CC(=O)Nc1nc(CCN2C(=O)c3ccccc3C2=O)cs1	2	13	-6	/	-2	-8
SMILES	RAM inhibit	NPY-Y1 PAM-ag	NPY Y1 blocker	NPY-Y2 antag	NPY-Y2 PAM-ag	Insulin prom inh
C/C(=N\NC(=O)c1cccc([N+](=O)[O-])c1)c1ccco1	/	11	/	/	-10	/
C[C@H](N)c1nnc(SCC(N)=O)o1	/	-7	/	/	-4	/
Cn1c(=NC(=O)c2ccc(S(=O)(=O)N3CCCc4ccccc43)cc2)sc2cc(S(C)(=O)=O)ccc21	10*	8	-1	-3	6	/
Cc1ccc(SCC2=NN(c3nc(C)cc(C)n3)C(=O)C2)cc1	-1	-3	-7	/	1	67*
Cc1nc(NCCc2ccc(F)cc2)c(C#N)c(C)c1[N+](=O)[O-]	5	-12	1	1	4	/
CCN(c1cccc(C)c1)S(=O)(=O)c1ccc2c3c(cccc13)C(=O)N2	8.5*	-3	-6	-1	-2	67
O=C(NCc1ccco1)c1cccc(NC(=O)c2ccco2)c1	0	8	-5	0	12	17
CCCCc1ccc(NC(=S)N2CCN(c3ncccn3)CC2)cc1	6	28	-6	/	-9	/
Cc1cccc(/C(N)=N/OC(=O)COc2ccc(Cl)c(C)c2)c1	5	1	-3	11	16	-75
CCC(C)NC(=O)c1ccccc1NC(=O)COc1ccc(OC)cc1 (centres undefined)	6	-25	0	5	-16	79*
CC1=NN(c2nc(-c3ccc(C)cc3)cs2)C(=O)C1N=Nc1ccc2ccccc2c1 (centres undefined)	11*	2	-1	2	9	13
CCOc1ccc(NC(=S)N2CCN(c3ccc(N4CCOCC4)nn3)CC2)cc1	2	-6	-7	/	-11	14
COCn1c(-c2ccc(OC)cc2)nc2ccccc21	0	-8	2	1	4	92*
CCCCn1c(N)c(NCCC(C)C)c(=O)[nH]c1=O	1	-8	0	4	-1	82*
COc1ccc(OC)c(-c2csc(N(CC3CCCO3)C(=O)Cc3ccccc3)n2)c1 (centres undefined)	6	-9	13	/	-4	/
Cc1cc(C)nc(N2CCCC(C(=O)NCCc3ccc(F)cc3)C2)n1 (centres undefined)	1	1	-3	2	1	86*
Cc1cc(C)c(OCC(O)CNC(C)(C)C)c(C)c1 (centres undefined)	3	84*	-9	/	87*	-11
c1ccc(-c2noc(CN3CCc4sccc4C3)n2)cc1	0	-15	12	/	5	/
Cc1c(/C=C/C(=O)c2ccc(Cl)s2)cnn1C	2	-12	2	0	-10	75*
Cc1ccc(CN2CCN(Cc3ccc4c(c3)OCCO4)CC2CCO)cc1 (centres undefined)	2	17	8	/	-19	/
CCOc1ccc(/C=C/C(=O)Nc2cccc(C(C)=O)c2)cc1	9.7*	-10	-1	2	-12	-10
CCOc1ccc(S(=O)(=O)N(C)c2ccc(OCC(=O)NCc3ccco3)cc2)cc1	9.8*	3	2	1	-4	-3
Cc1ccc(S(=O)(=O)n2c3ccc(F)cc3c3nc(C)sc32)cc1	5	7	9	2	6	/
COc1ccc(C(=O)Nc2cccc(C(=O)NCc3ccco3)c2)cc1	3	10	3	/	14	67*
